Laboratory results: ChEMBL document CHEMBL2321859, “Cytotoxic betulin-derived hydroxypropargylamines trigger apoptosis” (Bioorg Med Chem, 2013)

Tests used:
[1] = tested on: SW-1736; test: Cytotoxicity against human SW1736 cells assessed as cell viability after 96 hrs by SRB assay; format: functional, cell-based; conditions: Homo sapiens, SW-1736, 96 h
[2] = tested on: 8505C; test: Cytotoxicity against human 8505C cells assessed as cell viability after 96 hrs by SRB assay; format: functional, cell-based; conditions: Homo sapiens, 8505C, 96 h
[3] = Cytotoxicity against human A253 cells assessed as cell viability after 96 hrs by SRB assay; format: functional, cell-based; conditions: Homo sapiens, A253, 96 h
[4] = tested on: NIH3T3; test: Cytotoxicity against mouse NIH/3T3 cells assessed as cell viability after 96 hrs by SRB assay; format: cell-based; conditions: NIH3T3, 96 h
[5] = tested on: A549; test: Induction of apoptosis in human A549 cells assessed as early apoptotic cells at 5 uM after 6 hrs by annexin V/propidium iodide staining-based FACS flow cytometric analysis relative to control; format: functional
Outline: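 A549 cells incubated 6 h with compound, then analysed by FACS annexin V/propidium iodide assay. Phosphatidylserine translocation to the outer membrane was taken as the early-apoptosis marker. Cells were scored as percentage dying by necrosis versus programmed cell death. Betulinic acid and maslinic acid were the reference standards.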

[6] = Cytotoxicity against human Lipo cells assessed as cell viability after 96 hrs by SRB assay; format: functional, cell-based; conditions: Homo sapiens, Lipo, 96 h
[7] = tested on: MCF7; test: Cytotoxicity against human MCF7 cells assessed as cell viability after 96 hrs by SRB assay; format: functional, cell-based; conditions: Homo sapiens, MCF7, 96 h
[8] = tested on: A549; test: Cytotoxicity against human A549 cells assessed as cell viability after 96 hrs by SRB assay; format: functional, cell-based; conditions: Homo sapiens, A549, 96 h
[9] = Cytotoxicity against human 518A2 cells assessed as cell viability after 96 hrs by SRB assay; format: functional, cell-based; conditions: Homo sapiens, 518A2, 96 h
[10] = tested on: DLD-1; test: Cytotoxicity against human DLD1 cells assessed as cell viability after 96 hrs by SRB assay; format: functional, cell-based; conditions: Homo sapiens, DLD-1, 96 h
[11] = tested on: A2780; test: Cytotoxicity against human A2780 cells assessed as cell viability after 96 hrs by SRB assay; format: functional, cell-based; conditions: Homo sapiens, A2780, 96 h
[12] = Solubility of the compound in water/DMSO mixture; format: physicochemical; conditions: water/DMSO mixture; read-out: solubility
Outline: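 Solubility was measured in water/DMSO (95:5, v/v) by HPLC with UV/vis detection.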

C=C(C)[C@@H]1CC[C@]2([C@H](O)C#CCN3CCOCC3)CC[C@]3(C)[C@H](CC[C@@H]4[C@@]5(C)CC[C@H](OC(C)=O)C(C)(C)[C@@H]5CC[C@]43C)[C@@H]12.Cl
IC50 [1]: 8.9 µM
IC50 [2]: 7.2 µM
IC50 [3]: 5.2 µM
IC50 [4]: 7.2 µM
Activity [5]: >90%
IC50 [6]: 2.4 µM
IC50 [7]: 7.7 µM
IC50 [8]: 7.6 µM
IC50 [9]: 7 µM
IC50 [10]: 5 µM
IC50 [11]: 4.1 µM
solubility [12]: 192 µg/mL
